Article PMC11070865 (Heliyon, 2024)
In brackets after ≈: the same amount, converted by molar mass. Read-outs that look alike come from different tables or passages of the source.

Assays:
[1] = test system: MCF-7 breast cancer cell line; conditions: MF from Lisotrigona furua propolis; cited from earlier work
KATO-III cells [2] = assay: Programmed cell death, annexin V/PI flow cytometry; assay type: cell-based; conditions: for Q2 late apoptotic cells (annexin V+ PI+): 72 h
[3] = test system: WI-38 normal lung fibroblast cell line; assay: Cell viability by MTT assay, WI-38; assay type: cell-based; conditions: Homo sapiens, read-out: IC50 on WI-38
NFkB = assay: RT-qPCR transcript expression, NFkB; assay type: cell-based; conditions: KATO-III, MF 30 μg/mL or doxorubicin 1.14 μg/mL
BCL-2 = assay: RT-qPCR transcript expression, BCL-2; assay type: cell-based; conditions: KATO-III, 48 h (doxorubicin: from 48 h onwards); MF 30 μg/mL or doxorubicin 1.14 μg/mL
CTSB = assay: RT-qPCR transcript expression, CTSB; assay type: cell-based; conditions: KATO-III, MF 30 μg/mL
CASP7 = assay: RT-qPCR transcript expression, CASP7; assay type: cell-based; conditions: KATO-III, MF 30 μg/mL or doxorubicin 1.14 μg/mL
[4] = test system: LU-1 lung cancer cell line; conditions: MF from Lisotrigona furua propolis; cited from earlier work
KATO-III cell line = assay: Cell viability by MTT assay, KATO-III; assay type: cell-based; conditions: for IC50: Homo sapiens, KATO III, read-out: IC50 on KATO-III
KATO-III cells [5] = assay: Cell cycle arrest analysis, PI flow cytometry; assay type: cell-based; conditions: MF 7.5, 15 and 30 μg/mL, from 24 h exposure onwards, P < 0.01
Summary of the method: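 KATO-III cells at 5 × 10⁵ per well in 6-well plates were exposed to test compound (0, 7.5, 15 and 30 μg/mL final) or 1 % (v/v) DMSO for 24, 48 and 72 h (37 °C, 5 % CO₂). Cells were trypsinized and washed in cold PBS, then fixed in 70 % ethanol on ice for 30 min. They were treated with RNase A (100 μg/mL, 30 min, 37 °C) and stained with PI (50 μg/mL). Flow cytometry recorded 10,000 events per sample, in triplicate.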

COX2 = assay: RT-qPCR transcript expression, COX2; assay type: cell-based; conditions: KATO-III, MF 30 μg/mL or doxorubicin 1.14 μg/mL
CASP3 = assay: RT-qPCR transcript expression, CASP3; assay type: cell-based; conditions: KATO-III, MF 30 μg/mL or doxorubicin 1.14 μg/mL
KATO-III cells [6] = assay: Cell imaging; assay type: cell-based
Summary of the method: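 KATO-III cells at 5 × 10⁵ per well in 6-well plates were left for 16 h, then given test compound (7.5, 15 or 30 μg/mL), doxorubicin (1.14 μg/mL) or 1 % (v/v) DMSO for 24, 48 and 72 h. Culture was at 37 °C, 5 % CO₂, humidified. Morphology was viewed by light microscopy with camera imaging at 100× and 200×.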

[7] = test system: Caco-2, KB, SK-MEL-28 and HN30 cancer cells; conditions: SK-MEL-28, HN30; cited from earlier work
[8] = test system: NCI-N87 gastric cancer cells; conditions: at 200 μg/mL; cited from earlier work
[9] = test system: human gastric adenocarcinoma cell line (AGS cells); conditions: read-out: IC50 against AGS cells; cited from earlier work

## C/C(=C\CC[C@@H](C)[C@H]1CC[C@@]2(C)[C@@H]3CC[C@H]4C(C)(C)[C@@H](O)CC[C@@]45C[C@@]35CC[C@]12C)C(=O)O [Compound 2, mangiferolic acid]
[1]
  IC50 against MCF-7: 62.85 µg/mL (≈ 138 µM)
KATO-III cells [2]; MF 15 μg/mL, listed as MF
  Q2 late apoptotic cells (annexin V+ PI+): slightly increased level of apoptotic cells
[3]; WI-38, 24 h
  IC50: 22 µg/mL (≈ 48.3 µM)
[3]; WI-38, 48 h
  IC50: 13.7 µg/mL (≈ 29.9 µM)
[3]; WI-38, 72 h
  IC50: 11.6 µg/mL (≈ 25.4 µM)
NFkB; 24 h
  NFkB transcript expression level vs control: upregulated with significant increased
NFkB; 48 h
  NFkB transcript expression level vs control: significant upregulation
NFkB; 72 h
  NFkB transcript expression level vs control: increased in gene expression compared to control cells
BCL-2
  BCL-2 transcript expression level vs control: remained the same as in control cells
CTSB; 48 h
  CTSB transcript expression level vs control: significant upregulation
CTSB; 72 h
  CTSB transcript expression level vs control: only a slight increase compared to control cells
CASP7; 48 h
  CASP7 transcript expression level vs control: significant upregulation
CASP7; 72 h
  CASP7 transcript expression level vs control: increased in gene expression compared to control cells
[4]
  IC50 against LU-1: 13.33 µg/mL (≈ 29.2 µM)
KATO-III cell line; 24 h
  IC50: 16 µg/mL (≈ 35.1 µM)
KATO-III cell line; 48 h
  IC50: 12 µg/mL (≈ 26.2 µM)
KATO-III cell line; 72 h
  IC50: 4.78 µg/mL (≈ 10.5 µM)
KATO-III cells [5]
  cell cycle arrest: induced detectable levels of cell cycle arrest at the sub-G1 phase and S phase population
COX2; 24 h
  COX2 transcript expression level vs control: upregulated
COX2; 48 h
  COX2 transcript expression level vs control: significant upregulation
COX2; 72 h
  COX2 transcript expression level vs control: increased in gene expression compared to control cells
CASP3; 48 h
  CASP3 transcript expression level vs control: significant upregulation
CASP3; 72 h
  CASP3 transcript expression level vs control: increased in gene expression compared to control cells
KATO-III cells [6]; 15 μg/mL, 24 and 48 h
  morphology of KATO-III cells: No significant change in the morphology
KATO-III cells [6]; 30 μg/mL, 48 h, 100× magnification
  morphology of KATO-III cells: lower density of cells

## COc1cccc2c1C(=O)c1c(O)c3c(c(O)c1C2=O)C[C@@](O)(C(=O)CO)C[C@@H]3O[C@H]1C[C@H](N)[C@H](O)[C@H](C)O1 [Doxorubicin, doxorubicin, reference compound]
KATO-III cells [2]; doxorubicin 1.14 μg/mL, 48 h
  Q1 early apoptotic cells (annexin V+ PI−): significantly enhanced level of early apoptosis
KATO-III cells [2]; doxorubicin 1.14 μg/mL
  Q2 late apoptotic cells (annexin V+ PI+): significantly higher compared to the control (P < 0.01)
[3]; WI-38, 24 h
  IC50: 0.78 µg/mL (≈ 1.44 µM)
[3]; WI-38, 48 h
  IC50: 0.09 µg/mL (≈ 0.166 µM)
[3]; WI-38, 72 h
  IC50: 0.02 µg/mL (≈ 0.0368 µM)
NFkB; 24 h
  NFkB transcript expression level vs control: no significant difference
BCL-2
  BCL-2 transcript expression level vs control: slightly decreased (but not significant)
CASP7; 24 h
  CASP7 transcript expression level vs control: slightly increase
CASP7; 48 h
  CASP7 transcript expression level vs control: significantly up-regulated
CASP7; 72 h
  CASP7 transcript expression level vs control: significantly up-regulated
KATO-III cell line; 24 h
  IC50: 1.55 µg/mL (≈ 2.85 µM)
KATO-III cell line; 48 h
  IC50: 1.43 µg/mL (≈ 2.63 µM)
KATO-III cell line; 72 h
  IC50: 0.56 µg/mL (≈ 1.03 µM)
KATO-III cell line; both cancer and normal cell lines
  fold higher cytotoxicity than compounds 1 and 2: > 5 fold
COX2; 24 h
  COX2 transcript expression level vs control: no significant difference
CASP3; 48 h
  CASP3 transcript expression level vs control: significantly up-regulated
CASP3; 72 h
  CASP3 transcript expression level vs control: significantly up-regulated
KATO-III cells [6]; 1.14 μg/mL, 72 h
  morphology of KATO-III cells: clear loss of cell density
KATO-III cells [6]; 1.14 μg/mL, after 48 h
  morphology of KATO-III cells: cell shrinkage and blebbing

## COc1c(O)cc2oc3cc(O)c(CC=C(C)C)c(O)c3c(=O)c2c1CC=C(C)C [alpha-mangostin]
[7]
  migration of cancer cells: inhibited the migration

## CC(C)=CCc1c(O)cc2oc3cc(O)c(O)c(CC=C(C)C)c3c(=O)c2c1O [gamma-mangostin]
[7]
  migration of cancer cells: inhibited the migration

## O=C1C[C@@H](c2ccccc2)Oc2cc(O)cc(O)c21 [pinocembrin]
[8]
  cytotoxic activity: 72.5%

## O=c1c(O)c(-c2ccc(O)c(O)c2)oc2cc(O)cc(O)c12 [quercetin]
[9]
  IC50: 160 µM
